DSG3 Ab inh: inhibitors of pemphigus antibody binding to DSG3, primary screen, biochemical, bead-based, flow cytometry, scFv-GFP | Desmoglein-3 (Homo sapiens), P32926 | hit rate 0.48% among 310,000 | binding (percent of control), % at 10 µM | DSG3-coupled beads, scFv-anti-DSG3-GFP binding; active compounds read low;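 active = binding more than 3 SD below its plate's average and above zero; inconclusive = below that plate limit but binding exactly zero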;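 also: hits lower antibody fragment binding to DSG3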
Tb MetRS inh: T. brucei MetRS inhibitors, primary screen, biochemical, luminescence; methionyl-tRNA synthetase (Trypanosoma brucei brucei); purified T. brucei MetRS, ATP depletion, Kinase-Glo luminescence; inhibition, % at 11.9 µM; hit rate 0.4% among 360,000; AID 624268, 2012;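 active = inhibition above a per-plate cutoff of the control wells' mean inhibition plus 3 SD, cut at about 5.5% in these data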
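Dosing: 11.9 µM compound single dose, 0.9% DMSO; Assay system: purified T. brucei MetRS enzyme; Measured by: Kinase-Glo luciferase luminescence reporting remaining unconsumed ATP; Schedule: 15 min plus 2 h at 25 °C.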
core dimer inh: inhibitors of HCV core protein dimerization, primary screen, biochemical, TR-FRET, high-throughput | TR-FRET GST/Flag-core106 dimerization, 1536-well | inhibition, % at 5 µM | hit rate 0.33% among 300,000 | AID 1899, 2009;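 active = inhibition above the mean of all tested compounds plus 3 SD, set per screening campaign, cut at about 45% in these data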
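Test system: GST/Flag-tagged HCV core106 proteins; Medium: KF-containing HEPES buffer, pH 7.45, DTT, CHAPS, BSA; Times: compound-protein-antibody incubation 4 h at 22.5 °C; Detection: TR-FRET 671 and 617 nm emission; Benchmarks: wells lacking GST-core106 and wells with excess unlabelled core106.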
Rce1 inh: yeast Rce1p protease inhibitors, primary screen, biochemical, fluorescence, cell-free homogeneous; calls only; CAAX prenyl protease 2 (Saccharomyces cerevisiae (strain ATCC 204508 / S288c)), Q03530; AID 2563, 2010; hit rate 0.27% among 290,000; yeast membranes, quenched prenylated peptide cleavage fluorescence;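 active = fall in fluorescence gain of 50% or more versus controls, with final raw signal at or below 3038400; inconclusive = same 50% fall but final raw signal above 3038400; inactive = fall in fluorescence gain under 50%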
Target sequence (Q03530 whole entry, looked up): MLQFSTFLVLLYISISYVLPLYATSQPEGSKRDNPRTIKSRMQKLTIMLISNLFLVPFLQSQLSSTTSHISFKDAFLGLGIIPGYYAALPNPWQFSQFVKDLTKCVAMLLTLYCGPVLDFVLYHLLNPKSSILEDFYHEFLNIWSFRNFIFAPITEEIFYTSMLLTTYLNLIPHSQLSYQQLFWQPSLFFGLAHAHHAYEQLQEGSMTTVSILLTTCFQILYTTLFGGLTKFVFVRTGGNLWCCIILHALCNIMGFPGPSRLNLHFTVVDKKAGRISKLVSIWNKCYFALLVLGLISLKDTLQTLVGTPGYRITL
NadD block: inhibitors of S. aureus NadD, primary screen, biochemical, colorimetric, uHTS; purified NadD enzyme, colorimetric absorbance read-out; hit rate 0.78% among 360,000; inhibition, % at 20 µM; in the data active = inhibition above about 26%
Tb MetRS conf: T. brucei MetRS inhibitors, confirmation, biochemical, luminescence | shares compounds with Tb MetRS inh | T. brucei MetRS enzyme, luminescence (ATP depletion) | inhibition, % at 11.9 µM | hit rate 93% among 1,400 | AID 624412, 2012; in the data active = inhibition above about 7%
Jurkat tox: Jurkat T cell cytotoxicity, cytotoxicity control for T. brucei MetRS inhibitor project, luminescence, high throughput; shares compounds with Tb MetRS inh; inhibition, % at 8.3 µM; hit rate 12% among 1,400; AID 624413, 2012; Jurkat cells viability, ATP luminescence; in the data active = inhibition above about 15%
Tb MetRS inh FP: T. brucei MetRS inhibitors, orthogonal assay for T. brucei MetRS inhibitor project, biochemical, fluorescence polarization; purified T. brucei MetRS; hit rate 44% among 1,400; inhibition, % at 11.9 µM; AID 651607, 2012; shares compounds with Tb MetRS inh; in the data active = inhibition above about 17%
Hits are given with their value; 0 = inactive; ? = inconclusive; - = no result given. The list is not random: actives were taken first. Their share in the collection is about 1.9%.

SMILES	DSG3 Ab inh	Tb MetRS inh	core dimer inh	Rce1 inh	NadD block	Tb MetRS conf	Jurkat tox	Tb MetRS inh FP
Cc1ccccc1OCCOC(=O)c1cc(S(=O)(=O)N2CCOCC2)ccc1C	0	0	-	-	0	-	-	-
O=C(O)C1CCN(S(=O)(=O)c2cccc3cccnc23)CC1	0	0	0	0	0	-	-	-
O=C(NNc1cc(Cl)cc(Cl)c1)c1cccs1	0	25	0	0	0	56	0	30
Cc1cc(Br)cn2c(Cc3ccsc3)c(C(C)(C)C)nc12	-	0	-	-	0	-	-	-
O=C(CSc1nc2ccc(Cl)cc2[nH]1)N1CCN(C(=O)c2ccco2)CC1	0	11.7	0	0	0	13.8	17.0	0
CCCOc1cccc(OCC(=O)Nc2nc3ccccc3[nH]2)c1	0	29	0	0	0	48	0	20
CCCc1cc(=O)oc2cc(C)cc(OCC(=O)NC(Cc3c[nH]c4ccc(O)cc34)C(=O)O)c12 (configuration not stated)	-	7.0	0	0	0	12	0	0
CCN(CC)CCNC(=O)c1cc2c(-c3cccc(OC)c3)nn(C)c2s1	0	0	0	0	0	-	-	-
CCOc1ccc2noc3c2c1C(=O)c1ccccc1-3	0	0	0	0	0	-	-	-
O=C(Cn1cnc2ccccc21)Nc1ccc(F)c(F)c1	-	17.2	0	0	0	29.5	0	0
O=C(CSc1ccc2ccccc2c1)Nc1nc2ccccc2[nH]1	0	21	0	0	0	29	0	0
NS(=O)(=O)c1ccc(CCNC(=O)c2cc(-c3cc(Cl)ccc3O)n[nH]2)cc1	0	32	0	0	0	38	0	36
CO/N=C(\c1nonc1N)N1CCN(c2ccc(Cl)cc2[N+](=O)[O-])CC1	0	16.1	0	0	0	24.4	0	21.3
O=C1C2Sc3[nH]c(=O)sc3C(c3cc([N+](=O)[O-])ccc3O)C2C(=O)N1c1ccccc1 (configuration not stated)	0	16	0	0	0	19	0	0
O=c1c(OC2OC(CO)C(O)C(O)C2OC2OC(CO)C(O)C(O)C2O)c(-c2ccc(O)cc2)oc2cc(O)cc(O)c12 (configuration not stated)	0	7.1	0	-	0	22	0	23
CCN1C(=O)C(CC(=O)Nc2ccc(F)cc2)N(CCc2ccc(OC)cc2)C1=S (configuration not stated)	0	30.1	0	0	0	47.3	0	35.7
O=C(Nc1ccc(F)cc1)Nc1cc(S(=O)(=O)N2CCOCC2)ccc1N1CCCC1	0	11	0	0	0	27	0	0
O=C(COc1ccccc1)Nc1cccc(-c2nc3ccccc3[nH]2)c1	0	20.9	0	0	0	43.0	0	26.2
O=C(c1ccccc1)c1nn(-c2ccccc2)c2nnc(Cc3ccccc3)c(=O)n12	0	6.5	0	0	0	16	15	0
COc1cccc(CNc2ncnc3cc(Cl)ccc23)c1	0	12	-	0	0	20	0	0
COc1ccc(NS(=O)(=O)c2ccc(-c3coc(C)n3)cc2)cc1OC	0	0	0	0	0	-	-	-
O=C(c1ccc(Cl)c(S(=O)(=O)N2CCCC2)c1)N1CCN(Cc2ccccc2)CC1	0	0	-	-	0	-	-	-
CC/C(O)=C1\C(=O)CCCC1=NCc1nc2ccccc2[nH]1	-	8.9	0	0	0	16	0	0
CCc1ccc(C(=O)NNc2cc(Cl)cc(Cl)c2)cc1	0	15	0	0	0	39	0	19
O=c1[nH]c(Nc2ccccc2)cc2cc(Br)ccc12	0	0	0	0	0	-	-	-
SMILES	DSG3 Ab inh	Tb MetRS inh	core dimer inh	Rce1 inh	NadD block	Tb MetRS conf	Jurkat tox	Tb MetRS inh FP
O=C(c1cc(=O)[nH]c2ccccc12)N1CCN(Cc2ccc3c(c2)OCO3)CC1	0	0	-	-	0	-	-	-
COc1ccc2nc3sc(C(=O)N4CCN(C)CC4)cc3cc2c1	0	0	0	0	0	-	-	-
CS(=O)(=O)Nc1ccc(C(=O)Nc2ccccc2C(=O)N2CCCC2)cc1	0	0	0	-	0	-	-	-
C/C(CCc1oc2ccccc2c1-c1ccc(C)o1)=N/O	0	0	0	0	0	-	-	-
COc1ccc(N2CCN(CCCNC(=O)C(=O)c3c(C)[nH]c4ccccc34)CC2)cc1	0	5.9	0	0	0	18	0	0
O=C(N/N=C/c1ccc(-c2ccc(S(=O)(=O)Nc3ncccn3)cc2)o1)c1cc2ccccc2cc1O	0	6.8	0	0	81	30	0	27
Cc1nc(-c2ccc(S(=O)(=O)Nc3ccc(S(N)(=O)=O)cc3)cc2)co1	0	0	0	0	0	-	-	-
C/C(=C1/SC(=S)N(CCC(=O)O)C1=O)c1ccc(O)cc1	0	25.9	0	0	0	64.1	0	24.5
CCOC(=O)c1nn(-c2ccc(OC)cc2)c(=O)c2c(N)scc12	-	0	0	0	0	-	-	-
Fc1ccccc1CSc1nc2ncc(Br)cc2[nH]1	0	5.9	0	0	0	14	0	17
O=C(Cc1ccc(Br)cc1)NNC(=O)Nc1ccc(Cl)cc1	0	16.9	0	0	0	24.0	0	17.3
O=C(N/N=C/c1c(Cl)[nH]c2ccccc12)c1ccc2c(c1)OCCO2	0	0	0	0	0	-	-	-
O=C(C(=O)N1CCN(Cc2ccccc2)CC1)c1c[nH]c2ccccc12	0	12	0	-	0	21	0	0
O=C(NCc1ccc(Cl)cc1)c1ncn[nH]1	0	0	0	0	0	-	-	-
Nc1nc2n(n1)C(c1ccco1)CC(c1ccc(Cl)cc1Cl)N2 (configuration not stated)	-	9.6	0	0	0	17.5	0	0
O=C(C(=O)N1CCN(c2ccccc2)CC1)c1c[nH]c2ccccc12	-	6.7	0	0	0	13	0	0
Cc1ccc(N2CC(c3nc4ccccc4[nH]3)CC2=O)c(C)c1 (configuration not stated)	?	8.3	0	0	0	9.2	0	0
